# An excerpt weighted towards active compounds, which were near 3.1% of everything screened.
# SUMO HTRF inh – SUMOylation inhibition. P63279. HTRF SUMOylation assay, SAE1/SAE2 + UBC9, in vitro. inhibition, % at 35 µM. actives 0.36% (n = 290,000). AID 2006; in the data active = inhibition above about 50%, passing the limit was not always enough
# Target sequence (P63279 whole entry, looked up): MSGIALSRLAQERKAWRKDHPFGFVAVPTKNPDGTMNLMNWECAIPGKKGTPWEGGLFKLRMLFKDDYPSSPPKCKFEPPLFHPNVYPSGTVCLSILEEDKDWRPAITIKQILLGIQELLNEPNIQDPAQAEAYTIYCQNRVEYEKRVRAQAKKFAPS
# HCV core dimer – HCV core protein dimerization inhibition; actives 0.33% (n = 300,000); inhibition, % at 5 µM; TR-FRET GST/Flag-core106 dimerization, 1536-well;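 active = inhibition above the mean of all tested compounds plus 3 SD, set per screening campaign, cut at about 45% in these data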
#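 Material: GST/Flag-tagged HCV core106 proteins. Incubation: 4 h, 22.5 °C incubation. Read-out basis: inhibition (%) from 671 over 617 nm ratio. Measured by: TR-FRET, excitation 340 nm, emission 617 and 671 nm.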
# PHOSPHO1 inh – blocks human PHOSPHO1 phosphatase activity; AID 1565; recombinant PHOSPHO1, absorbance phosphatase assay; Q8TCT1; inhibition, % at 13.3 µM; actives 1.1% (n = 290,000); in the data active = inhibition above about 60%
# Target sequence (Q8TCT1 whole entry, looked up): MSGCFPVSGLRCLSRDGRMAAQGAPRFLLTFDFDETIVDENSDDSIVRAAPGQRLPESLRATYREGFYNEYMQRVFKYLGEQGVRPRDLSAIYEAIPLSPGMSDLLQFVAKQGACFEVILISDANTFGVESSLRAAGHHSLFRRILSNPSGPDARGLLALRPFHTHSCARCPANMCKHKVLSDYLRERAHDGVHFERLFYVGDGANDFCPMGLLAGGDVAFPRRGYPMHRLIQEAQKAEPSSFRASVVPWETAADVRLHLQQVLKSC
# HCV NS3 hel inh – blocks Hepatitis C virus NS3 helicase unwinding; NS3 helicase DNA unwinding, Cy5 molecular beacon fluorescence; inhibition, % at 10.9 µM; actives 0.56% (n = 290,000);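 active = inhibition above the mean of all tested compounds plus 3 SD, set per campaign, cut at about 35% in these data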;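 note: 0% = DMSO wells and 100% = thioflavine S control wells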
#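 Measured by: Cy5 fluorescence, 0 and 60 min reads / Assay system: NS3 helicase fragment of HCV / Control set: low DMSO, high thioflavine S at 110 µM / Times: 1 h reaction at 25 °C, ATP-initiated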
# IMP-1 inhibitor – inhibitors of Pseudomonas aeruginosa IMP-1 metallo-beta-lactamase; purified IMP-1, nitrocefin hydrolysis, epi-absorbance fluorescence; inhibition, % at 5.6 µM; actives 0.45% (n = 290,000);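 active = inhibition above the mean plus 3 SD of all compounds in the same screening run, cut at about 4.5% in these data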;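 note: 0% = IMP-1 with DMSO and 100% = DMSO wells lacking enzyme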
#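 System – purified recombinant IMP-1 beta-lactamase · Input – IMP-1 dispensed at 0.2 nM · Timing – 15 min preincubation plus 25 min reaction at 25 °C · Signal – Epi-absorbance fluorescence, 480 nm excitation, 530 nm emission · Measure – percent IMP-1 inhibition derived from blank-referenced optical density · Controls – Enzyme-plus-DMSO low control, enzyme-free DMSO high control · Replication – singlicate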
# VIM-2 inh – blocks Pseudomonas aeruginosa VIM-2 metallo-beta-lactamase; purified VIM-2, nitrocefin hydrolysis, epi-absorbance fluorescence; AID 1527; actives 0.89% (n = 290,000); inhibition, % at 5.6 µM;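 active = inhibition above the mean of all tested compounds plus 3 SD, cutoff set per screening run, cut at about 7.5% in these data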;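 note: red hydrolysis product quenches plate fluorescence so inhibitors raise well fluorescence; 0% = enzyme with DMSO and 100% = DMSO without enzyme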
# The depositor's hits bear a star; nt = no result given.
SMILES,SUMO HTRF inh,HCV core dimer,PHOSPHO1 inh,HCV NS3 hel inh,IMP-1 inhibitor,VIM-2 inh
CCCCN1C(=O)/C(=C2\SC(N3CCCCC3)=NC2=O)c2ccccc21,-7.0,5.1,28.6,-6.2,4.0,-0.9
COc1ccc(O)c(C(=O)c2cc(C#N)c(=O)n(CC3CCCO3)c2)c1 (stereo unspecified),39.4,8.6,64.4*,6.0,-1.1,-3.0
Cc1ccccc1NC1=C/C(=N\S(=O)(=O)c2cccs2)c2ccccc2C1=O,73.3*,7.7,1.0,0.7,-2.2,-3.6
Cc1cc(C(=O)CSc2nc3ccccc3n2CCC#N)c(C)n1Cc1cccs1,40.8,11.2,-58.7,21.7,-1.7,-3.0
S=c1nc(-c2ccccc2)n(Cc2ccco2)c2c1CCCC2,12.7,nt,88.7*,2.0,-2.6,-1.7
C=CCn1c(C)nc2c(cnn2-c2ccccc2)c1=O,9.6,2.0,29.5,5.3,-0.2,-0.4
Cc1ccc(OCC(=O)NC(=S)Nc2ccc(Br)cn2)cc1C,4.2,3.6,-68.4,0.8,-4.3,-2.1
Cc1cccc(-n2c(-c3csc(C)c3)n[nH]c2=S)c1,-3.4,-2.7,99.2*,3.0,-2.6,7.7*
CCOc1ccccc1NC(=O)C1CCN(S(=O)(=O)c2ccc(OC)c(OC)c2)CC1,18.7,13.3,14.5,-2.7,-3.2,-2.4
CCOC(=O)/C=c1\s/c(=C\c2ccc(C(F)(F)F)cc2)c(=O)n1CC(=O)NCc1ccco1,33.6,54.5*,17.4,20.9,0.8,0.8
COc1ccc(NC(=O)c2cc3c(s2)CCC3)cc1S(=O)(=O)N1CCOCC1,30.7,94.1*,-1.2,13.5,-5.0,-1.0
CC1(C)Cc2c(c(-c3ccco3)nc3sc4c(NCCO)ncnc4c23)CO1,14.8,2.4,-11.2,9.5,1.5,1.1
CCCCn1c(-c2csc3c2CCCC3)n[nH]c1=S,10.7,6.8,99.7*,6.6,-6.8,-2.3
CC(C)(C)c1nnc2sc(SCC(=O)c3ccccc3)nn2c1=O,9.9,-3.8,27.0,4.8,-2.1,-4.5
CCc1cc2cc(C(=O)Nc3ccc(C)cc3)sc2s1,8.5,51.9*,22.3,15.4,-5.5,-1.9
Cc1nnc2sc(SCC(=O)N3CCC(C)CC3)nn2c1=O,9.4,-5.5,65.8*,10.4,-4.6,-2.0
Cc1nc2ccccn2c1C(=O)NCc1ccc2c(c1)OCO2,10.4,-2.0,12.5,-10.2,-2.1,-0.4
CN(C)CCn1c(SCc2ccccc2C#N)nc2c(sc3ccccc32)c1=O,16.4,-1.9,38.1,-49.5,2.5,10.4*
CCOC(=O)c1c(C)oc2c1cc(NS(=O)(=O)c1ccc(C(=O)O)cc1)c1ccccc12,17.8,13.5,6.3,-22.4,9.7*,0.3
COCCCNc1ncnc2c1sc1nc(-c3ccco3)c3c(c12)CC(C)(C)OC3,22.9,3.1,22.6,25.3,1.3,-1.0
O=C(Nc1ncc(Cc2ccccc2)s1)C1CCCO1 (stereo unspecified),-9.9,8.1,2.1,-1.7,-3.8,-1.2
CCCN(c1ccccc1C(=O)O)S(=O)(=O)c1ccc2c(c1)n(C)c(=O)n2C,-4.7,-12.1,nt,-3.5,-1.8,-0.5
Oc1ccc(-c2n[nH]c(=S)n2Cc2ccccc2)cc1,10.2,-1.3,2.9,1.7,-1.7,10.9*
NC(=S)n1[nH]c(-c2ccc([N+](=O)[O-])cc2)c(N=Nc2ccc(Cl)cc2)c1=O,64.0*,nt,43.7,14.9,-4.2,-3.2
Cc1ccc(Cl)cc1Nc1nc(-c2sc(NC(=O)C(C)(C)C)nc2C)cs1,8.9,-61.5,72.0*,-5.8,18.1*,-0.4
Cc1coc2c(C)c3oc(=O)c(CCC(=O)NCCN4CCOCC4)c(C)c3cc12,23.6,1.9,44.7,-32.4,-1.4,8.2*
CCNC(=O)C1=C(O)c2sccc2N(C)S1(=O)=O,3.9,0.4,12.2,-11.6,-2.5,-2.8
CCOc1ccc(N2C(=O)CC(Sc3nc(C)cc(C)c3C#N)C2=O)cc1 (stereo unspecified),-0.8,-12.1,-2.7,6.2,-2.9,1.1
CN1CCN(C(=O)CCN2C(=O)/C(=C\c3ccc(Cl)cc3Cl)SC2=S)CC1,3.7,-0.7,83.6*,-46.1,0.5,0.8
